Test results from ChEMBL document CHEMBL4819034, “Tricyclic-Carbocyclic RORγt Inverse Agonists-Discovery of BMS-986313” (J Med Chem, 2021).

Tests used:
[1] = AUC (0 to 24 hrs) in mouse at 4 mg/kg, po; format: ADME, organism-based; set-up: time < 24 hr, route oral, dose 4 mg/kg; details: in vivo
Mus musculus [2] = experiment: Protection against recombinant human IL23-induced acanthosis C57BL/6 mouse model assessed as reduction in IL-17F mRNA levels at 3 mg/kg, po BID BID for 10 days by qRT-PCR analysis relative to control; format: functional; set-up: scale not given: the % may be the effect or the level left; details: time 10 day
Procedure, shortened: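 In the IL-23 ear-injection model in C57BL/6 mice with BID oral dosing, ear tissue was collected from all animals at study end on day 10. IL-17A and IL-17F mRNA expression was quantified by qPCR and compared with the placebo arm.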

Mus musculus [3] = experiment: Protection against imiquimod-induced C57BL/6 mouse model of psoriasis assessed as reduction in IL-17F mRNA levels at 10 mg/kg, po BID for 7 days by RT-PCR analysis relative to control; format: functional; set-up: scale not given: the % may be the effect or the level left; details: time 7 day
[4] = Clearance in mouse at 2 mg/kg, iv; format: ADME, organism-based; details: in vivo
Procedure, shortened: (§1)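 Single-dose PK, IV and PO. Doses: mouse and rat 2 mg/kg IV / 4 mg/kg PO; dog and cyno 1 mg/kg IV, with 1 or 2 mg/kg PO.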

[5] = molecular target: T1, Oxysterols receptor LXR-beta (Homo sapiens, UniProt P55055); experiment: Inverse agonist activity at LXRbeta (unknown origin)
T1 sequence (P55055 whole entry): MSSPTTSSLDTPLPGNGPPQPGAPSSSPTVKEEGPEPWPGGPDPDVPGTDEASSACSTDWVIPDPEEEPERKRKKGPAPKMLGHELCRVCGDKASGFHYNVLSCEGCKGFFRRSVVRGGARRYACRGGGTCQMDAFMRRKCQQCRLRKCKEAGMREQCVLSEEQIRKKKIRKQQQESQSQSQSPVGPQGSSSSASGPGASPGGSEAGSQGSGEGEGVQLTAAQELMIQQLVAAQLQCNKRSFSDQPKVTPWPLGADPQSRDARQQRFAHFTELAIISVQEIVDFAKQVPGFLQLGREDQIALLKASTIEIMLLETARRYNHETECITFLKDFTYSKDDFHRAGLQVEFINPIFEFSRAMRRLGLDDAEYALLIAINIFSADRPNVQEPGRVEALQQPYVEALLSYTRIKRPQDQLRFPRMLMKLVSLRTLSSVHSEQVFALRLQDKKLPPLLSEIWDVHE

Mus musculus [6] = experiment: Protection against recombinant human IL23-induced acanthosis C57BL/6 mouse model assessed as inhibition of ear thickening at 3 mg/kg, po BID for 10 days and measured every other day relative to control; format: functional; details: C57BL/6, po, 240 h, time 10 day
Procedure, shortened: (§2)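 IL-23 ear-injection acanthosis model in C57BL/6 mice with BID oral dosing. Ear thickness % change was recorded every other day, before each next injection, from a day 0 baseline. Inhibition of ear thickening was calculated against the placebo arm from the area under the curve over the study duration.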

Mus musculus [7] = experiment: Protection against imiquimod-induced C57BL/6 mouse model of psoriasis assessed as reduction in IL-17F mRNA levels at 20 mg/kg, po BID for 7 days by RT-PCR analysis relative to control; format: functional; set-up: scale not given: the % may be the effect or the level left; details: time 7 day
[8] = Half life in cynomolgus monkey liver microsomes; format: ADME, Macaca fascicularis, Microsome
Procedure, shortened: (§3)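 Liver microsome half-life (min) measured in human, mouse, rat, dog and cyno liver microsomes.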

[9] = Oral bioavailability in cynomolgus monkey at 2 mg/kg; format: ADME, organism-based, Macaca fascicularis; details: in vivo; procedure, shortened: as §1
Mus musculus [10] = experiment: Protection against recombinant human IL23-induced acanthosis C57BL/6 mouse model assessed as change in ear thickness score at 15 mg/kg, po BID for 10 days and measured every other day relative to control; format: functional; details: time 10 day
Procedure, shortened: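 IL-23 was injected into the ear of C57BL/6 mice to induce dermal inflammation and epidermal hyperplasia. Ear thickness was measured at baseline on day 0, then as % change every other day before each next ear injection. Oral dosing was BID.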

[11] = Half life in human liver microsomes; format: ADME, Microsome; procedure, shortened: as §3
Cytochrome P450 1A2 = molecular target: T2, Cytochrome P450 1A2 (Homo sapiens, UniProt P05177); experiment: Inhibition of CYP1A2 (unknown origin); format: ADME
T2 sequence (P05177 whole entry): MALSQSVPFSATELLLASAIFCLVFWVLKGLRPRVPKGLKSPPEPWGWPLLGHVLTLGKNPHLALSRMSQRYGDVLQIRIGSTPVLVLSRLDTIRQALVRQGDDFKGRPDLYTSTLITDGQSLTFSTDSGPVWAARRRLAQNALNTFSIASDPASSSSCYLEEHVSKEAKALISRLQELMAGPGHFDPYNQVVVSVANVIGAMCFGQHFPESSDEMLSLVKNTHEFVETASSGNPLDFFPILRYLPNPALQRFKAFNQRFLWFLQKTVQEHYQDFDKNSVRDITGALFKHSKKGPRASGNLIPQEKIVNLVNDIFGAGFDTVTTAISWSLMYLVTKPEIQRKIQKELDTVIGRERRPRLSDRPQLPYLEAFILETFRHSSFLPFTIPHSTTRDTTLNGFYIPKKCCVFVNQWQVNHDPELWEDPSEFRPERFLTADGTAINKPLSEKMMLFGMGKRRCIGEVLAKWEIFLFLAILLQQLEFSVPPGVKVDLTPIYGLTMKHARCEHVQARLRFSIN

[12] = AUC (0 to 24 hrs) in rat at 4 mg/kg, po; format: ADME, organism-based; set-up: time < 24 hr, route oral, dose 4 mg/kg; details: in vivo
Mus musculus [13] = experiment: Protection against recombinant human IL23-induced acanthosis C57BL/6 mouse model assessed as inhibition of ear thickening at 6 mg/kg, po BID for 10 days and measured every other day relative to control; format: functional; details: C57BL/6, po, 240 h, time 10 day; procedure, shortened: as §2
[14] = Volume of distribution at steady state in mouse at 2 mg/kg, iv; format: ADME, organism-based; details: in vivo, read-out: Vdss
Procedure, shortened: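 Single intravenous dose: mouse and rat 2 mg/kg, dog and cynomolgus 1 mg/kg. Steady-state volume of distribution was derived from the IV arm. Values are means from three or more animals.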

[15] = molecular target: T3, Nuclear receptor ROR-gamma (Mus musculus, UniProt P51450); experiment: Inverse agonist activity at RORgammat in mouse Th17 cells assessed as inhibition of CD3/CD28/IL-1/IL-23-induced IL-17A production measured after 24 hrs by AlphaLISA assay; format: cell-based
T3 sequence (P51450 whole entry): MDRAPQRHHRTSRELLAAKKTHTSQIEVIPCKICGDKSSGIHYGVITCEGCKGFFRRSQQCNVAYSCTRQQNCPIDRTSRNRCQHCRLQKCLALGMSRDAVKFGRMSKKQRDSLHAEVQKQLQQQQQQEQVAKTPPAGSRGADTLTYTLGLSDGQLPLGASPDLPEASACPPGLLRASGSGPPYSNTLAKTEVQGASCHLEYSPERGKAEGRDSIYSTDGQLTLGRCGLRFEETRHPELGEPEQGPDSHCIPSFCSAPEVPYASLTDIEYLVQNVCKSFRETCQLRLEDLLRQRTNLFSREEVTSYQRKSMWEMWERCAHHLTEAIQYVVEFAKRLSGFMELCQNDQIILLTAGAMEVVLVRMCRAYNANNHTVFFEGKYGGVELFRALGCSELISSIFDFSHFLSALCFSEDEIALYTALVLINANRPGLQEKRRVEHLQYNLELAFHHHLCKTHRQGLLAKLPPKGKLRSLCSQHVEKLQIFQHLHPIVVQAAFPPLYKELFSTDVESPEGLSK

[16] = Oral bioavailability in rat at 4 mg/kg; format: ADME, organism-based; details: in vivo; procedure, shortened: as §1

SMILES: CC(C)(O)C(=O)N[C@@H]1CC[C@@]2(S(=O)(=O)c3ccc(F)cc3)c3ccc(C(F)(C(F)(F)F)C(F)(F)F)cc3CC[C@@H]12
- AUC(0-t) at 24 h [1]: 33.2 µM·h
- Activity (Mus musculus [2]): 13.7%
- Activity (Mus musculus [3]): 89.7%
- clearance [4]: 3.7 mL/min/kg
- EC50 [5]: > 5 µM
- inhibition in vivo at 3 mg/kg (Mus musculus [6]): 42.3%
- Activity (Mus musculus [7]): 97.9%
- half-life [8]: 2 h
- bioavailability [9]: 75%
- Activity (Mus musculus [10]): 66.8%
- half-life [11]: 2 h
- IC50 (Cytochrome P450 1A2): 20 µM
- AUC(0-t) at 24 h [12]: 17 µM·h
- inhibition in vivo at 6 mg/kg (Mus musculus [13]): 43.4%
- Vd [14]: 3 L/kg
- EC50 [15]: 0.0027 µM
- bioavailability [16]: 65%
